The text below walks through data of ChEMBL document CHEMBL3421571, “N-Oxide derivatives of 3-(3-pyridyl)-2-phosphonopropanoic acids as potential inhibitors of Rab geranylgeranylation” (Bioorg Med Chem Lett, 2015).

Molecules are shown by their SMILES. pIC50: −log10 of the molar value. Activity calls are given as the source filed them. No cut-off for these calls is given here. Some results are limits rather than exact numbers.

For assay [1], the system named is RPMI-8226. The assay is described as follows: Induction of apoptosis in human RPMI8226 cells assessed as increase in PARP cleavage at 20 uM incubated for 48 hrs by immunoblot method. It counts as functional, cell-based. The essentials:
(§1)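 RPMI-8226 myeloma cells exposed 48 h to lovastatin (20 μM) or bisphosphonates (5 mM), untreated cells as reference. Whole-cell lysates made in RIPA buffer, membrane (detergent) fraction by Triton X-114 partitioning; immunoblotting with β-tubulin (lysate) or calnexin (detergent fraction) as loading controls. Rap1a antibody recognizes only unprenylated protein. Blots representative of two independent experiments.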
Background: Immunoblotting shows a protein as a band on a membrane.

Assay [2] concerns RPMI-8226. As to the kind of experiment: Induction of apoptosis in human RPMI8226 cells assessed as increase in caspase-3 cleavage at 20 uM incubated for 48 hrs by immunoblot method. Type of assay: functional, cell-based. The method in brief: as §1
Assay [3] deals with T1, Farnesyl pyrophosphate synthase (Homo sapiens, UniProt P14324).
T1 sequence (P14324 whole entry): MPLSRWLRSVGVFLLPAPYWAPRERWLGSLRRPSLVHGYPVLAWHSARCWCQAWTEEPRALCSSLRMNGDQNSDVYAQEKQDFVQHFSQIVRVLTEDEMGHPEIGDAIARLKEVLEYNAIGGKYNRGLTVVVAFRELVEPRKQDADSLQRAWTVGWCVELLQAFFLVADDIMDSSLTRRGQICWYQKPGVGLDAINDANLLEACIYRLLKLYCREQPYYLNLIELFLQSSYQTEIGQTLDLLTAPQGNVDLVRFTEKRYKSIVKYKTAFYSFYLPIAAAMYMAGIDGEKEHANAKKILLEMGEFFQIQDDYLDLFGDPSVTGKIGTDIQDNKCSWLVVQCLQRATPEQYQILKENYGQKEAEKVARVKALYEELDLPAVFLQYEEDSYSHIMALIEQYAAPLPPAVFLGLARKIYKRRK
The assay is described as follows: Inhibition of recombinant FDPS (unknown origin) assessed as decrease in […] level using GPP and [14C]IPP as substrate treated with enzyme for 10 mins prior to substrate challenge for 30 mins by liquid scintillation counting analysis.

Assay [4] can be described thus: Inhibition of recombinant GGTase 2 (unknown origin) using recombinant Rab1A and [3H]GGPP as substrate after 20 mins in presence of recombinant REP-2 by liquid scintillation counting analysis. Also noted: species or system Homo sapiens.
The target of assay [5] is Geranylgeranyl transferase type I (Homo sapiens) (UniProt P49354+P53609). The assay is described as follows: Inhibition of GGTase 1 in human RPMI8226 cells assessed as unmodified Rap1a accumulation at 5 mM incubated for 48 hrs by immunoblot method. The note with it: RPMI-8226. It counts as cell-based. The method in brief:
as §1

Assay [6] has as its system RPMI-8226. As to the kind of experiment: Inhibition of GGTase 2 in human RPMI8226 cells assessed as reduction in membrane bound Rab6 protein at 5 mM incubated for 48 hrs by immunoblot method. Type of assay: cell-based. The method in brief: as §1
Assay [7] concerns RPMI-8226. As to the kind of experiment: Induction of apoptosis in human RPMI8226 cells assessed as increase in PARP cleavage at 5 mM incubated for 48 hrs by immunoblot method. Type of assay: functional, cell-based. The method in brief: as §1
In assay [8] the test system is RPMI-8226. As to the kind of experiment: Induction of apoptosis in human RPMI8226 cells assessed as increase in caspase-3 cleavage at 5 mM incubated for 48 hrs by immunoblot method. It counts as functional, cell-based. The essentials:
as §1

Assay [9] deals with RPMI-8226. As to the kind of experiment: Induction of endoplasmic reticulum stress in human RPMI8226 cells assessed as increase in calnexin cleavage at 5 mM incubated for 48 hrs by immunoblot method. It counts as functional, cell-based.
For assay [10], the system named is RPMI-8226. As to the kind of experiment: Inhibition of GGTase 2 in human RPMI8226 cells assessed as disruption of monoclonal protein trafficking by measuring accumulation of intracellular lambda light chain at 5 mM incubated for 48 hrs by ELISA. Type of assay: cell-based. The essentials:
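RPMI-8226 cells treated 48 h with lovastatin (20 μM) or bisphosphonates (5 mM); intracellular lambda light chain quantified by ELISA, expressed as percentage of untreated control (mean + SD, n=3); unpaired two-tailed t-test against untreated cells.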

Consider `CC[C@H](C)C(=O)O[C@H]1C[C@@H](C)C=C2C=C[C@H](C)[C@H](CC[C@@H]3C[C@@H](O)CC(=O)O3)[C@H]21`, for which the outcome in the assay with RPMI-8226 [1] and with RPMI-8226 [2] was Active.
On to `O=C(O)C(Cc1ccc[n+]([O-])c1)P(=O)(O)O` (stereo unspecified), for which the pIC50 is < 2.70 in assay [3] and 3.10 in assay [4]. Besides, the inhibition entry (in assay [5]; with RPMI-8226 [6]; in the assay with RPMI-8226 [10]) was “inactive” each time. Moreover, the result with RPMI-8226 [7], in the assay on RPMI-8226 [8] and in the assay with RPMI-8226 [9] was Active.
On to `O=C(O)C(Cc1cccnc1)P(=O)(O)O` (stereo unspecified), for which the figures for the pIC50 in assay [3] and in assay [4] were 3.00 and 2.96, respectively. Further, the inhibition entry (in assay [5]; with RPMI-8226 [10]) was “inactive” throughout. In the assay on RPMI-8226 [6], the inhibition entry is “Active”. Moreover, the result with RPMI-8226 [7], with RPMI-8226 [8] and in the assay on RPMI-8226 [9] was Active.
Take `O=C(O)C(O)(Cc1cccnc1)P(=O)(O)O` (stereo unspecified): the pIC50 in assay [3] was 3.70; in assay [4] it was 3.15. In assay [5], the inhibition result was “inactive”. Besides, the inhibition entry with RPMI-8226 [6] and in the assay with RPMI-8226 [10] was “Active” in each case. Besides, the outcome in the assay on RPMI-8226 [7], in the assay with RPMI-8226 [8] and with RPMI-8226 [9] was Active.
Consider `O=C(O)C(O)(Cc1ccc[n+]([O-])c1)P(=O)(O)O` (stereo unspecified), for which the pIC50 in assay [3] was 2.70; in assay [4] it was 2.74. The inhibition result in assay [5] is “inactive”. Further, the inhibition entry in the assay with RPMI-8226 [6] and with RPMI-8226 [10] was “Active” throughout.

By pIC50 is commonly meant the IC50 on a negative log10 scale, so that one unit is a factor of ten.
